# Experimental data as given in ChEMBL document CHEMBL3608218, “Optimization of a Dibenzodiazepine Hit to a Potent and Selective Allosteric PAK1 Inhibitor” (ACS Med Chem Lett, 2015).
# Active and inactive are the calls of the source. The rule behind the calls is not given here.
# Assays:
# [1] = target: Cytochrome P450 2D6 (Homo sapiens, UniProt P10635); assay: Inhibition of CYP2D6 (unknown origin); assay type: ADME
# [2] = target: Cytochrome P450 2C9 (Homo sapiens, UniProt P11712); assay: Inhibition of CYP2C9 (unknown origin); assay type: ADME
# [3] = target: Cytochrome P450 3A4 (Homo sapiens, UniProt P08684); assay: Inhibition of CYP3A4 midazolam site (unknown origin); assay type: ADME
# [4] = Apparent permeability across apical to basolateral side in human Caco2 cells; assay type: ADME, cell-based; settings: Caco-2
# [5] = target: T1, Serine/threonine-protein kinase PAK 2 (Homo sapiens, UniProt Q13177); settings: SU8686, 0.009 to 20 uM
# [6] = Permeability of the compound by PAMPA; assay type: physicochemical
# How it was run: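 PAMPA permeability was expressed as a calculated fraction absorbed (cFA).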
# [7] = Half life in rat liver microsomes; assay type: ADME
# [8] = Aqueous solubility of the compound at pH 6.8; assay type: physicochemical; settings: buffer
# [9] = tested on: SU.86.86; assay: Cytotoxicity against human SU8686 cells assessed as growth inhibition at 0.21 uM after 5 days by CTG assay in presence of PAK2 shRNA; assay type: functional, cell-based
# [10] = tested on: SU.86.86; assay: Cytotoxicity against human SU8686 cells assessed as growth inhibition at >2 uM after 5 days by CTG assay; assay type: functional, cell-based
# [11] = target: T1, Serine/threonine-protein kinase PAK 2; settings: SU8686, 6 to 20 uM
# [12] = target: T1, Serine/threonine-protein kinase PAK 2; assay: Binding affinity to PAK2 (unknown origin) expressed in HEK293 cells after 1 hr by qPCR analysis; assay type: cell-based
# [13] = target: T1, Serine/threonine-protein kinase PAK 2; settings: SU8686, 0.21 uM
# [14] = target: Histamine H1 receptor (Homo sapiens, UniProt P35367); assay: Inhibition of recombinant human histamine H1 receptor
# [15] = target: T2, Muscarinic acetylcholine receptor M1 (Homo sapiens, UniProt P11229); assay: Inhibition of recombinant human muscarinic M1 receptor
# T2 sequence (P11229 whole entry): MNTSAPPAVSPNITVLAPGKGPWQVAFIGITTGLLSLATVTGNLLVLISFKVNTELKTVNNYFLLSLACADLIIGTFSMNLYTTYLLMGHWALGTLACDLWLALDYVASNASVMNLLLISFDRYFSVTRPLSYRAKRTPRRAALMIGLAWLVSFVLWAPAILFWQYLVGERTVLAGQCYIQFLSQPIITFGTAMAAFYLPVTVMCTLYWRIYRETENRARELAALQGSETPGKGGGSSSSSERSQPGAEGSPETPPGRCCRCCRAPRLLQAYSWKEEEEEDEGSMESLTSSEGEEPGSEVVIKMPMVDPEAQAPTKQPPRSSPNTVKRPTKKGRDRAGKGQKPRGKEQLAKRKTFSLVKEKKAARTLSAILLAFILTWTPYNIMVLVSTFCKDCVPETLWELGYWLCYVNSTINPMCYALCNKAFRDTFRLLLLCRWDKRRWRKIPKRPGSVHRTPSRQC
# [16] = Aqueous solubility of the compound at pH 4; assay type: physicochemical; settings: buffer
# [17] = target: T3, Serine/threonine-protein kinase PAK 1 (Homo sapiens, UniProt Q13153); assay: Inhibition of wild type phosphorylated form of PAK1 (249 to 545) (unknown origin) expressed in Escherichia coli using 5-Fluo-Ahx-AKRRRLSSLRA-COOH as substrate preincubated for 60 mins followed by substrate addition measured after 60 mins by Caliper assay
# [18] = target: T3, Serine/threonine-protein kinase PAK 1; assay: Inhibition of wild type dephosphorylated form of PAK1 (249 to 545) (unknown origin) expressed in Escherichia coli using 5-Fluo-Ahx-AKRRRLSSLRA-COOH as substrate preincubated for 60 mins followed by substrate addition measured after 60 mins by Caliper assay
# [19] = target: T4, Serine/threonine-protein kinase PAK 6 (Homo sapiens, UniProt Q9NQU5); assay: Inhibition of full length human PAK6 assessed as phosphate incorporation onto MBP preincubated for 5 mins followed by Cdc42, MBP, and mixture of ATP and [32P]-gamma-ATP addition measured after 20 mins by scintillation counting analysis
# [20] = target: Serine/threonine-protein kinase PAK 5 (Homo sapiens, UniProt Q9P286); assay: Inhibition of full length PAK5 (unknown origin) expressed in HEK293 cells assessed as phosphate incorporation onto MBP preincubated for 5 mins followed by Cdc42, MBP, and mixture of ATP and [32P]-gamma-ATP addition measured after 20 mins by scintillation counting analysis; assay type: cell-based
# [21] = target: T3, Serine/threonine-protein kinase PAK 1; assay: Non-ATP competitive inhibition of full-length human PAK1 assessed as phosphate incorporation onto MBP preincubated for 5 mins followed by Cdc42, MBP, and mixture of ATP and [32P]-gamma-ATP addition measured after 20 mins by scintillation counting analysis
# [22] = target: T5, Serine/threonine-protein kinase PAK 4 (Homo sapiens, UniProt O96013); assay: Inhibition of PAK4 kinase domain (300 to 591) (unknown origin) assessed as phosphate incorporation onto MBP preincubated for 5 mins followed by Cdc42, MBP, and mixture of ATP and [32P]-gamma-ATP addition measured after 20 mins by scintillation counting analysis
# [23] = target: T4, Serine/threonine-protein kinase PAK 6; assay: Binding affinity to PAK6 (unknown origin) expressed in HEK293 cells after 1 hr by qPCR analysis; assay type: cell-based
# [24] = target: Serine/threonine-protein kinase PAK 3 (Homo sapiens, UniProt O75914); assay: Binding affinity to PAK3 (unknown origin) expressed in HEK293 cells after 1 hr by qPCR analysis; assay type: cell-based
# [25] = target: T5, Serine/threonine-protein kinase PAK 4; assay: Binding affinity to PAK4 (unknown origin) expressed in HEK293 cells after 1 hr by qPCR analysis; assay type: cell-based
# [26] = target: T3, Serine/threonine-protein kinase PAK 1; assay: Binding affinity to PAK1 (unknown origin) expressed in HEK293 cells after 1 hr by qPCR analysis; assay type: cell-based
# T5 sequence (O96013 whole entry, the tested form may be a part): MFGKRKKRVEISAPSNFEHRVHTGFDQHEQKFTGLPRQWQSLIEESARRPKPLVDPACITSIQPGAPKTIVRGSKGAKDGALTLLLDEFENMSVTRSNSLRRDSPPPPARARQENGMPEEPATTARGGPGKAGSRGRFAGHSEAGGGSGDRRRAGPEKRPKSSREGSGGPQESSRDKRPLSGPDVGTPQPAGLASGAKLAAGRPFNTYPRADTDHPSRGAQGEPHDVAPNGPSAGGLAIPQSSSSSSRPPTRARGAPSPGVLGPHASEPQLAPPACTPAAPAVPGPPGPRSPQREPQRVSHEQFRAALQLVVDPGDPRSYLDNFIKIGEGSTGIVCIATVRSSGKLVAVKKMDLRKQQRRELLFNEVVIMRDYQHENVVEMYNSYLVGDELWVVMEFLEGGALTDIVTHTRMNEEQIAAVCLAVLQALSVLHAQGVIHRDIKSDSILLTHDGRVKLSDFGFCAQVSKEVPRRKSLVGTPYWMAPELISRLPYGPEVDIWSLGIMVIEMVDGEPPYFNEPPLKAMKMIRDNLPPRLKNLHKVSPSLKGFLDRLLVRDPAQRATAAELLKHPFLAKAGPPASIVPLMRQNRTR
# T4 sequence (Q9NQU5 whole entry): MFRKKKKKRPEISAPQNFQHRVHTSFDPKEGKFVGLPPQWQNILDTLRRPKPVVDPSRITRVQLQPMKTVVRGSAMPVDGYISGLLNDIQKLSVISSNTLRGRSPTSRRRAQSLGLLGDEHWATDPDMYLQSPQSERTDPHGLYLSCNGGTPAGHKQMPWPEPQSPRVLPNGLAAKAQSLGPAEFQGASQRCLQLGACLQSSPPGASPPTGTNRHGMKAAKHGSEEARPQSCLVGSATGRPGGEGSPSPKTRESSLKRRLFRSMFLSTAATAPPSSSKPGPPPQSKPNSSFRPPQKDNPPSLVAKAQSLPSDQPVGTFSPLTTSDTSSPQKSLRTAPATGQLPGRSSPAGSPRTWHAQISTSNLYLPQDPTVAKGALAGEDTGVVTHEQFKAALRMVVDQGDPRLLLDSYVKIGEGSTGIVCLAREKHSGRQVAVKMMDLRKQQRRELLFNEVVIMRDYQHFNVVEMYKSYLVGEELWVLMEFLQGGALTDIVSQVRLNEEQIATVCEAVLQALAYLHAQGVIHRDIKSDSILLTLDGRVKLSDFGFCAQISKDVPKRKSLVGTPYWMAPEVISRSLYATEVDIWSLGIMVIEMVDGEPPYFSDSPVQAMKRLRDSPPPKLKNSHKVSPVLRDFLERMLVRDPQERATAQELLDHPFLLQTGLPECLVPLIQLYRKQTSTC
# T1 sequence (Q13177 whole entry): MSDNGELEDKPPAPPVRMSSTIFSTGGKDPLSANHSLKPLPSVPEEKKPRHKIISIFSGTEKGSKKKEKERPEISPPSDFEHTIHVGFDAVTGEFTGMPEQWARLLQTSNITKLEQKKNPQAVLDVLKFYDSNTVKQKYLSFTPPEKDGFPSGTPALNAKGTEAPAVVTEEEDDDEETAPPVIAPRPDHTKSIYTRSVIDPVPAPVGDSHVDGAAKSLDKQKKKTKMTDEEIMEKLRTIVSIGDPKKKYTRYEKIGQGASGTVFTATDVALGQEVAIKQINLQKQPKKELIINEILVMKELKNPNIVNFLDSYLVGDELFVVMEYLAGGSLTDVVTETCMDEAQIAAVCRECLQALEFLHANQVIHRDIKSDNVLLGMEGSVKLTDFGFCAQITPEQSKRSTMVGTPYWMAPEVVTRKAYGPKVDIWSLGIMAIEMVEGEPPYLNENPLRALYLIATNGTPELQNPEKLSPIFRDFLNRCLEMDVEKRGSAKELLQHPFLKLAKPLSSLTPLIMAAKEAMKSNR
# Serine/threonine-protein kinase PAK 3, sequence (O75914 whole entry): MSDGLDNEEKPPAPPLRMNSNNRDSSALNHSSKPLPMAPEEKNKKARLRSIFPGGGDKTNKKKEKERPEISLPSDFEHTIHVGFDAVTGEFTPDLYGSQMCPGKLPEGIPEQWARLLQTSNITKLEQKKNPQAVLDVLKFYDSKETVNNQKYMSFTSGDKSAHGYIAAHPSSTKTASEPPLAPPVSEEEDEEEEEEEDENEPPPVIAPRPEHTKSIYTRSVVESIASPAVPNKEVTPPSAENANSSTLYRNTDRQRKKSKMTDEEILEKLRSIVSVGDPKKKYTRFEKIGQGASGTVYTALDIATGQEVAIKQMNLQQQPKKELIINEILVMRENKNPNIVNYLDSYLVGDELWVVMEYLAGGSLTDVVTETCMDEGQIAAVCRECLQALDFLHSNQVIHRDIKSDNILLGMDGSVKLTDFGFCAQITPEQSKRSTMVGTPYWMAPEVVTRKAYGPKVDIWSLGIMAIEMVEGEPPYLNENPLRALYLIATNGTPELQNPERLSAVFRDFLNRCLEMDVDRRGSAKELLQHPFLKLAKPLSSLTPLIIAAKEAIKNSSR
# T3 sequence (Q13153 whole entry): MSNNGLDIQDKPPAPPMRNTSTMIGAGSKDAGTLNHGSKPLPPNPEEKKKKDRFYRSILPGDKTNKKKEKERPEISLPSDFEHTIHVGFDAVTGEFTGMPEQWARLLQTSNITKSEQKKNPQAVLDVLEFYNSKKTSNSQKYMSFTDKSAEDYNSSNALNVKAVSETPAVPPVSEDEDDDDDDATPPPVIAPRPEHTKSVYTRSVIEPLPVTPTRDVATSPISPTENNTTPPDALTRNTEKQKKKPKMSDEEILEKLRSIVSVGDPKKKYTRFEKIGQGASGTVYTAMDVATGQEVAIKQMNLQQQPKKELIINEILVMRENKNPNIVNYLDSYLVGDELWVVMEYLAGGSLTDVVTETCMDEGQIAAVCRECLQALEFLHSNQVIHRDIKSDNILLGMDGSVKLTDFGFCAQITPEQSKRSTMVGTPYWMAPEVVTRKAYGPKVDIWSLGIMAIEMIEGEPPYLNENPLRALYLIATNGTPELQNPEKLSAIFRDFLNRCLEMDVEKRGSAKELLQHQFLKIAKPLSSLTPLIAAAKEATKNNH
# Histamine H1 receptor, sequence (P35367 whole entry): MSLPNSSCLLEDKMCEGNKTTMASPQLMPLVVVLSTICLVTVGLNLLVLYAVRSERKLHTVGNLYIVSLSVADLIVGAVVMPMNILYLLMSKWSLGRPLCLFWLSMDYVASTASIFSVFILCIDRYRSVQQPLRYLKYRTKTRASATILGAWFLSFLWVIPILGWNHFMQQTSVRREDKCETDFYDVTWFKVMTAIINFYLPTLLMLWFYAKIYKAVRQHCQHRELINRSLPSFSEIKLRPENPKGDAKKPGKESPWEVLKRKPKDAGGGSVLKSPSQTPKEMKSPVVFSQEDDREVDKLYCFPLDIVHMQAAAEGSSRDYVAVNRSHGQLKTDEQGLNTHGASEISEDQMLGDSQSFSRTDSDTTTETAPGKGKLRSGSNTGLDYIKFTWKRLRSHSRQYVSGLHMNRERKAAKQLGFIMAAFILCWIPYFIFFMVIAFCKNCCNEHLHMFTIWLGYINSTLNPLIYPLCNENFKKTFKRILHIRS
# Serine/threonine-protein kinase PAK 5, sequence (Q9P286 whole entry): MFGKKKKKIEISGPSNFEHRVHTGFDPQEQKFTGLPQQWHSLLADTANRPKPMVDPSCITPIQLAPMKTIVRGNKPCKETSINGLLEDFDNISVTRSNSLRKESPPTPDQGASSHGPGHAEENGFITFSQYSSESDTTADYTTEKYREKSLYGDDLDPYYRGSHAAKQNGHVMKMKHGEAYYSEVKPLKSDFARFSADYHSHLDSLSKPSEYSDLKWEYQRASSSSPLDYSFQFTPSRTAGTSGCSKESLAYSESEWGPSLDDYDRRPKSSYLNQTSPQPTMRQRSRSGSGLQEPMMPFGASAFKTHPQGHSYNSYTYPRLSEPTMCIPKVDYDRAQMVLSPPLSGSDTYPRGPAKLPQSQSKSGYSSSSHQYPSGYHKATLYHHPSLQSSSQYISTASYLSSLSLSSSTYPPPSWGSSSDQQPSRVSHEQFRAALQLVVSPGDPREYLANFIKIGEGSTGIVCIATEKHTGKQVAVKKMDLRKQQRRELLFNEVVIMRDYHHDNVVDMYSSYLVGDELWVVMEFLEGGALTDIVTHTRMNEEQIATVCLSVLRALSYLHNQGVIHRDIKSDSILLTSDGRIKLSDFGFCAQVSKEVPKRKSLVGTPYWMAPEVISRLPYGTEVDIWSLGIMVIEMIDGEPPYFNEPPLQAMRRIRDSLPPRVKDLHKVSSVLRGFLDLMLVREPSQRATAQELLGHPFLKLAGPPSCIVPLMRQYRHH
# Cytochrome P450 2C9, sequence (P11712 whole entry): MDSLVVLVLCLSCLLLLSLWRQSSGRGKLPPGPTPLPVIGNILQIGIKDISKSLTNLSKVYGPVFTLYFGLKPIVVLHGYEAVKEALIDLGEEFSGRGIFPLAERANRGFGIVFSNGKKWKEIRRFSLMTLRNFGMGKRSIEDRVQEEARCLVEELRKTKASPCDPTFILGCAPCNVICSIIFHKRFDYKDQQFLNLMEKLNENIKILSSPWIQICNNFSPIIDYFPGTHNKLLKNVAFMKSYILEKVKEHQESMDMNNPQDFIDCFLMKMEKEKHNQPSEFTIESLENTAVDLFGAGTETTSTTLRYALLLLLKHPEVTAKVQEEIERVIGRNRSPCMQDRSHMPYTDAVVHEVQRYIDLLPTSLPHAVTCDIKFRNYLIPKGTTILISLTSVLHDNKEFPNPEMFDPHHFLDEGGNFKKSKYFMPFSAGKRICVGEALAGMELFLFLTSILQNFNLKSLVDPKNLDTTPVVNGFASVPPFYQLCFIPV
SMILES,Kd [12],IC50 [18],Kd [23],Kd [24],Kd [25],Kd [26],solubility [8],IC50 [14],IC50 [15],other results
CC(C)NC(=O)N1CC[C@H](NC2=Nc3cc(F)ccc3N(CC(F)F)c3ccc(Cl)cc32)C1,0.4 µM,,,,,,55 µM,> 30 µM,> 30 µM,INH [1]: > 20 µM; INH [2]: 16.7 µM; INH [3]: 13.2 µM; Papp A→B [4]: 0.428 ×10⁻⁶ cm/s; inhibition [5]: Active; permeability [6]: permeable; half-life [7]: 3.5 min; growth inhibition (GI) [9]: Active; growth inhibition (GI) [10]: Active; inhibition [11]: Active; inhibition [13]: Active; solubility [16]: > 1000 µM
CN1CCN(C2=Nc3cc(F)ccc3Nc3ccc(F)cc32)CC1,,12 µM,,,,,,0.001 µM,0.006 µM,IC50 [17]: 54 µM
Oc1ccc2ccccc2c1SSc1c(O)ccc2ccccc12,,,,,,,,,,IC50 [19]: > 10 µM; IC50 [20]: > 10 µM; IC50 [21]: 2.5 µM; IC50 [22]: > 10 µM
CCN1c2ccc(F)cc2N=C(N[C@H]2CCN(C(=O)OC(C)(C)C)C2)c2cc(Cl)ccc21,> 40 µM,0.19 µM,> 40 µM,> 40 µM,> 40 µM,0.13 µM,,,,

# Continued, in another order:
Kd [12],IC50 [18],Kd [23],Kd [24],Kd [25],Kd [26],SMILES,solubility [8],IC50 [14],IC50 [15],other results
> 40 µM,0.323 µM,> 40 µM,> 40 µM,> 40 µM,0.34 µM,CCN1c2ccc(F)cc2N=C(N2CCN(C)CC2)c2cc(Cl)ccc21,,,,
1.1 µM,,,> 40 µM,> 40 µM,,CCN1c2ccc(F)cc2N=C(N[C@H]2CCN(C(=O)NC(C)(C)C)C2)c2cc(Cl)ccc21,< 4 µM,,,
